Source: ChEMBL document CHEMBL4376814, “Novel cyclin-dependent kinase 9 (CDK9) inhibitor with suppression of cancer stemness activity against non-small-cell lung cancer” (Eur J Med Chem, 2019)

Tests used:
[1] = molecular target: T1, CDK9/cyclin T1 (Homo sapiens) (UniProt O60563+P50750); assay: Inhibition of recombinant full-length human CDK9/cyclinT1 at 1 uM using KTFCGTPEYLAPEVRREPRILSEEEQEMFRDFDYIADWC peptide as substrate measured after 40 mins in presence of [gamma33P]ATP by scintillation counting method relative to control; type: protein-complex assay
Procedure, shortened: (§1)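 Percent inhibition of kinase activity at a single compound concentration, measured by the outsourced Eurofins KinaseProfiler panel. Values are the mean of two independent experiments.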

[2] = molecular target: T1, CDK9/cyclin T1 (Homo sapiens); assay: Inhibition of recombinant full-length human CDK9/cyclinT1 at 500 nM using KTFCGTPEYLAPEVRREPRILSEEEQEMFRDFDYIADWC peptide as substrate measured after 40 mins in presence of [gamma33P]ATP by scintillation counting method relative to control; type: protein-complex assay; procedure, shortened: as §1
MCF7 = assay: Antiproliferative activity against human MCF7 cells assessed as inhibition of cell viability at 10 uM after 72 hrs by CCK-8 assay relative to control; type: functional; conditions: MCF7, 72 h
Procedure, shortened: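 Single-concentration viability screen using CCK-8. Cells were seeded at 3000/well and treated for 72 h. A450 read after 1-4 h with reagent. Percent inhibition calculated against untreated control and blank wells as (Ac−As)/(Ac−Ab)×100%.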

A549 [3] = assay: Induction of apoptosis in human A549 cells after 48 hrs by AnnexinV-FITC staining-based flow cytometric analysis; type: functional, cell-based
A549 [4] = assay: Induction of apoptosis in human A549 cells assessed as viable cells at 0.25 uM after 48 hrs by AnnexinV-FITC/PI staining-based flow cytometric analysis (reference value: 88.8%); type: functional; conditions: A549, 48 h, read-out: Activity
A549 [5] = assay: Induction of apoptosis in human A549 cells assessed as necrotic cells at 0.5 uM after 48 hrs by AnnexinV-FITC/PI staining-based flow cytometric analysis (reference value: 0.664%); type: functional
[6] = Intrinsic clearance in human liver microsomes at 2 uM in presence of NADPH measured up to 1 hr by HPLC analysis; type: ADME, Microsome
[7] = Intrinsic clearance in Sprague-Dawley rat liver microsomes at 2 uM in presence of NADPH measured up to 1 hr by HPLC analysis; type: ADME, Microsome
[8] = molecular target: Activated CDC42 kinase 1 (Homo sapiens) (UniProt Q07912); assay: Inhibition of recombinant human ACK1 (1 to 389 residues) at 1 uM using EFPIYDFLPAKKK as substrate measured after 40 mins in presence of [gamma33P]ATP by scintillation counting method relative to control
[9] = molecular target: Aurora kinase B (Homo sapiens) (UniProt Q96GD4); assay: Inhibition of recombinant full-length human AURKB at 1 uM using AKRRRLSSLRA as substrate measured after 40 mins in presence of [gamma33P]ATP by scintillation counting method relative to control
[10] = molecular target: Aurora kinase C (Homo sapiens) (UniProt Q9UQB9); assay: Inhibition of recombinant human AURKC (35 to end residues) at 1 uM using AKRRRLSSLRA as substrate measured after 40 mins in presence of [gamma33P]ATP by scintillation counting method relative to control
Sequence of Aurora kinase C (Homo sapiens) (Q9UQB9 whole entry): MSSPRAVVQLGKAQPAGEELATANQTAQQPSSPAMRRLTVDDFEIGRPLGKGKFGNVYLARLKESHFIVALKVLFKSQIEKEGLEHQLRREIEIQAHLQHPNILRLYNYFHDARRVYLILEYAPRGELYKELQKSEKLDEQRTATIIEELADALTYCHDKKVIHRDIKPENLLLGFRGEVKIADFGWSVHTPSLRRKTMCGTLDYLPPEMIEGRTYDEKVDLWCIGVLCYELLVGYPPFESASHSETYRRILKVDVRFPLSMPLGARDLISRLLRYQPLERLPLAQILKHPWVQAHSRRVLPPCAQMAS

[11] = molecular target: Mitogen-activated protein kinase kinase kinase 11 (Homo sapiens) (UniProt Q16584); assay: Inhibition of human MLK3 at 1 uM by radiometric method relative to control; procedure, shortened: as §1
[12] = molecular target: Serine/threonine-protein kinase mTOR (Homo sapiens) (UniProt P42345); assay: Inhibition of recombinant full-length human mTOR at 1 uM after 40 mins in presence of [gamma33P]ATP by scintillation counting method relative to control
[13] = molecular target: Serine/threonine-protein kinase 38-like (Homo sapiens) (UniProt Q9Y2H1); assay: Inhibition of recombinant human NDR2 (83 to end residues) at 1 uM using RSRSRSRSRSRSRSR as substrate measured after 120 mins in presence of [gamma33P]ATP by scintillation counting method relative to control
Sequence of Serine/threonine-protein kinase 38-like (Homo sapiens) (Q9Y2H1 2-464 limits assumed): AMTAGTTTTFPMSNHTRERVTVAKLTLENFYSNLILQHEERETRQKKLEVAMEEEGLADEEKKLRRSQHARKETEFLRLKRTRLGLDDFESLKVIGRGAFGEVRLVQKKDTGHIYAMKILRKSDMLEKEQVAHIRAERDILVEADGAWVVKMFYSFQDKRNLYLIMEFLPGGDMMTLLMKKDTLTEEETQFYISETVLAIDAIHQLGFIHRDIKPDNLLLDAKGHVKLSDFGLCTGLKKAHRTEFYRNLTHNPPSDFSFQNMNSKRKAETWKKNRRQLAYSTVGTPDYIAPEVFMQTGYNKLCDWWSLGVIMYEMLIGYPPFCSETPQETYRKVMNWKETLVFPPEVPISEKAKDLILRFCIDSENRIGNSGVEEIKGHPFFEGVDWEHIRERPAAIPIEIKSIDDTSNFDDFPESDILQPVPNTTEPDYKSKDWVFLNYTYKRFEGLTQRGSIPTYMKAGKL

[14] = molecular target: Serine/threonine-protein kinase Chk1 (Homo sapiens) (UniProt O14757); assay: Inhibition of full length recombinant human CHK1 at 1 uM using KKKVSRSGLYRSPSMPENLNRPR as substrate measured after 40 mins in presence of [gamma33P]ATP by scintillation counting method relative to control
Sequence of Serine/threonine-protein kinase Chk1 (Homo sapiens) (O14757 whole entry): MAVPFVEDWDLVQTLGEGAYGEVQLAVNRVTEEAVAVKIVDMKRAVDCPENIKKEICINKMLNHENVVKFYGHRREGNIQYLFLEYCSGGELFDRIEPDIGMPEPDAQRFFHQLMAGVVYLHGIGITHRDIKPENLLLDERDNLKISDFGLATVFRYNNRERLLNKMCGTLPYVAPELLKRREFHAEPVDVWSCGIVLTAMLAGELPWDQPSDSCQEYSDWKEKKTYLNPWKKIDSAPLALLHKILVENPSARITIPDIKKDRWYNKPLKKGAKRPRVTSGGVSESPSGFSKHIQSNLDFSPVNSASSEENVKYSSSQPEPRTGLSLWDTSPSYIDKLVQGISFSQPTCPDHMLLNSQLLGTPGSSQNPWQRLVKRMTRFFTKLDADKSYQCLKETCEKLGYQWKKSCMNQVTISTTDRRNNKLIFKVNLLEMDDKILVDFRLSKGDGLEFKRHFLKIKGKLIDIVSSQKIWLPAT

[15] = molecular target: Serine/threonine-protein kinase PAK 5 (Homo sapiens) (UniProt Q9P286); assay: Inhibition of recombinant human PAK5 (425 to end residues) at 1 uM using RRRLSFAEPG as substrate measured after 40 mins in presence of [gamma33P]ATP by scintillation counting method relative to control
Sequence of Serine/threonine-protein kinase PAK 5 (Homo sapiens) (Q9P286 whole entry, looked up): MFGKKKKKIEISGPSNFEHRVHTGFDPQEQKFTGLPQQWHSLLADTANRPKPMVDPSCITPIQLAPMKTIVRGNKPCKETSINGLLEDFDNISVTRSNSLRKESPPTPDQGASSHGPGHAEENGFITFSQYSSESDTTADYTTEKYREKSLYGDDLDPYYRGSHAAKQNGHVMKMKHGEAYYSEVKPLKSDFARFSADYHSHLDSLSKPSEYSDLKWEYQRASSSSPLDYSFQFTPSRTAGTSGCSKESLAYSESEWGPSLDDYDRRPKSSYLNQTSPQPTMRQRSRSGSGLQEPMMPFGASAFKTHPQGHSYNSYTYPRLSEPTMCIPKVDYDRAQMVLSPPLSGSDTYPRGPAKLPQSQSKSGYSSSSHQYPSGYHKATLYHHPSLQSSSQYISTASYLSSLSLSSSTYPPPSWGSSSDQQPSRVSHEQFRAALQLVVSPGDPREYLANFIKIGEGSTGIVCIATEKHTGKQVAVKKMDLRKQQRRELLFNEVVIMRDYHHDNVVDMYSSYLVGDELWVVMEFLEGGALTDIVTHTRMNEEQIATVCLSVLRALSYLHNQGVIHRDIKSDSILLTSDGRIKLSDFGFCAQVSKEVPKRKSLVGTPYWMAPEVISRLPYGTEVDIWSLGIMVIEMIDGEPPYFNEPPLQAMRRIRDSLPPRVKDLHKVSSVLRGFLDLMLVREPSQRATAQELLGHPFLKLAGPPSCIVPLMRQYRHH

[16] = molecular target: Serine/threonine-protein kinase pim-2 (Homo sapiens) (UniProt Q9P1W9); assay: Inhibition of recombinant human Pim-2 (2 to end residues) at 1 uM using RSRHSSYPAGT as substrate measured after 40 mins in presence of [gamma33P]ATP by scintillation counting method relative to control
[17] = molecular target: Protein kinase C beta type (Homo sapiens) (UniProt P05771); assay: Inhibition of recombinant human PKCbeta1 (2 to end residues) at 1 uM using histone H1 as substrate measured after 40 mins in presence of [gamma33P]ATP by scintillation counting method relative to control
Sequence of Protein kinase C beta type (Homo sapiens) (P05771 2-671 limits assumed): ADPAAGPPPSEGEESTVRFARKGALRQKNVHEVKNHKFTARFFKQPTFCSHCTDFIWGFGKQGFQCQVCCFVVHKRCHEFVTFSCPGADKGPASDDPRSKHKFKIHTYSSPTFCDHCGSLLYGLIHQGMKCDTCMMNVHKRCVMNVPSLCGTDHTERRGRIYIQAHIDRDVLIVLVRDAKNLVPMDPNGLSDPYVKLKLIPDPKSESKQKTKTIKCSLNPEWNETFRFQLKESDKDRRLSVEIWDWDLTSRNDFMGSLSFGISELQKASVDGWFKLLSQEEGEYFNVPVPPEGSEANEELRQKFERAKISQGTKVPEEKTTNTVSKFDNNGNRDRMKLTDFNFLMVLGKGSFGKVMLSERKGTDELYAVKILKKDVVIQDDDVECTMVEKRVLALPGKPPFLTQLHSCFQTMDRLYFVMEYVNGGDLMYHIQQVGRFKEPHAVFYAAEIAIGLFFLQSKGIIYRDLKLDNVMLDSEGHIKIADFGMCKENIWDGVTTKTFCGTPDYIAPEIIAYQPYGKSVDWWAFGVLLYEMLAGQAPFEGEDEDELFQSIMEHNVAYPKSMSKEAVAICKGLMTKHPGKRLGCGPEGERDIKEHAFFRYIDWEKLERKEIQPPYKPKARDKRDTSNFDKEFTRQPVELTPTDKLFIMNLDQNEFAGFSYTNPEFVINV

[18] = molecular target: Proto-oncogene tyrosine-protein kinase Src (Homo sapiens) (UniProt P12931); assay: Inhibition of recombinant full-length human cSRC at 1 uM using KVEKIGEGTYGVVYK as substrate measured after 40 mins in presence of [gamma33P]ATP by scintillation counting method relative to control
Sequence of Proto-oncogene tyrosine-protein kinase Src (Homo sapiens) (P12931 2-536 limits assumed): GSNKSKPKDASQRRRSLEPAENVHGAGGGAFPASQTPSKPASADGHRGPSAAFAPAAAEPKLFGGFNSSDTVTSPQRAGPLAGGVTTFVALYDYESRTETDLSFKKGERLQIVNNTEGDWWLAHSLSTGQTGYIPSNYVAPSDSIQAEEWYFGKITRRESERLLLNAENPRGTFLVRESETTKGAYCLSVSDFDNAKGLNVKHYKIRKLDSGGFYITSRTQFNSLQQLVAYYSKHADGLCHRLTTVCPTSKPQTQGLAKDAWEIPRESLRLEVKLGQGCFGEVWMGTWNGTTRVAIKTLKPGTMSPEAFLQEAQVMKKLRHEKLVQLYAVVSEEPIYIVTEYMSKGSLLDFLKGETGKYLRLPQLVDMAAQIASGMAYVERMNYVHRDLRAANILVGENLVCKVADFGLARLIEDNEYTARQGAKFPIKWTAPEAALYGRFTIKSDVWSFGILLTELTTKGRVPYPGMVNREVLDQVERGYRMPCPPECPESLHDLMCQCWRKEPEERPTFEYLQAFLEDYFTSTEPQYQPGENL

[19] = molecular target: Fibroblast growth factor receptor 1 (Homo sapiens) (UniProt P11362); assay: Inhibition of recombinant human FGFR1 (456 to 765 residues) at 1 uM using KKKSPGEYVNIEFG as substrate measured after 40 mins in presence of [gamma33P]ATP by scintillation counting method relative to control
[20] = molecular target: cGMP-dependent protein kinase 1 (Homo sapiens) (UniProt Q13976); assay: Inhibition of recombinant full-length human PKG1beta at 1 uM using RRRLSFAEPG as substrate measured after 40 mins in presence of [gamma33P]ATP by scintillation counting method relative to control
[21] = molecular target: Fibroblast growth factor receptor 4 (Homo sapiens) (UniProt P22455); assay: Inhibition of recombinant human FGFR4 (442 to 755 residues) at 1 uM using poly(Glu, Tyr) 4:1 as substrate measured after 40 mins in presence of [gamma33P]ATP by scintillation counting method relative to control
[22] = molecular target: Tyrosine-protein kinase HCK (Homo sapiens) (UniProt P08631); assay: Inhibition of recombinant human activated HCK (230 to 497 residues) at 1 uM using GGMEDIYFEFMGGKKK as substrate measured after 40 mins in presence of [gamma33P]ATP by scintillation counting method relative to control
Sequence of Tyrosine-protein kinase HCK (Homo sapiens) (P08631 2-526 limits assumed): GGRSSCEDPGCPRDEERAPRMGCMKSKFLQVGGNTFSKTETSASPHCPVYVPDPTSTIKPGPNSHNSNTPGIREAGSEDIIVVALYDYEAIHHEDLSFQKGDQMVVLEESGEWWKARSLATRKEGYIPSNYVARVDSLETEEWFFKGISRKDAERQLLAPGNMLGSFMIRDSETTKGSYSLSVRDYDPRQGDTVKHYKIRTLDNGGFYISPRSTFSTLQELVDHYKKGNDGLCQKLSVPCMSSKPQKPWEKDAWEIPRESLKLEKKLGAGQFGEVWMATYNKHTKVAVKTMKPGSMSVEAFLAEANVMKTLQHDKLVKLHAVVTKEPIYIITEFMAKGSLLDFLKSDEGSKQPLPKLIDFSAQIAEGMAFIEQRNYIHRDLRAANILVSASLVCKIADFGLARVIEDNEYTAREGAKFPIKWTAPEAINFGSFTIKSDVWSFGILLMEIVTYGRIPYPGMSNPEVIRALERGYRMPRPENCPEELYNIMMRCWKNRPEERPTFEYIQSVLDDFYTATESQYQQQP

[23] = molecular target: Tyrosine-protein kinase TXK (Homo sapiens) (UniProt P42681); assay: Inhibition of human Txk (256 to end residues) at 1 uM using GEEPLYWSFPAKKK as substrate measured after 40 mins in presence of [gamma33P]ATP by scintillation counting method relative to control; procedure, shortened: as §1
Sequence of Tyrosine-protein kinase TXK (Homo sapiens) (P42681 whole entry, the tested form may be a part): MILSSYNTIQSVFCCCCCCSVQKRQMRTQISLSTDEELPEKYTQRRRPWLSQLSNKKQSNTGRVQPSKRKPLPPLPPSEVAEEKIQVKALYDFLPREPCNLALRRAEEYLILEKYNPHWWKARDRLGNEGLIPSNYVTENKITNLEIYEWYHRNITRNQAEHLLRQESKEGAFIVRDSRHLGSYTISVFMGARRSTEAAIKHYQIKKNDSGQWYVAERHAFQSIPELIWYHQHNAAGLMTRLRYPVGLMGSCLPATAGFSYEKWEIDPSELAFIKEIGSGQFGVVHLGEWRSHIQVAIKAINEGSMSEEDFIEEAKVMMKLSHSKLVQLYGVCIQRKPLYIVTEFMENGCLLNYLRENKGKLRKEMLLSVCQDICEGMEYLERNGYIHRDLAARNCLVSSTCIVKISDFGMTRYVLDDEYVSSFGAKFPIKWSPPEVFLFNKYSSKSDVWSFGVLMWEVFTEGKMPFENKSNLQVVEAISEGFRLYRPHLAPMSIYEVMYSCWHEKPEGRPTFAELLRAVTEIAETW

[24] = molecular target: LIM domain kinase 2 (Homo sapiens) (UniProt P53671); assay: Inhibition of recombinant human LIMK2 at 1 uM by radiometric method relative to control
Sequence of LIM domain kinase 2 (Homo sapiens) (P53671 whole entry, looked up, the tested form may be a part): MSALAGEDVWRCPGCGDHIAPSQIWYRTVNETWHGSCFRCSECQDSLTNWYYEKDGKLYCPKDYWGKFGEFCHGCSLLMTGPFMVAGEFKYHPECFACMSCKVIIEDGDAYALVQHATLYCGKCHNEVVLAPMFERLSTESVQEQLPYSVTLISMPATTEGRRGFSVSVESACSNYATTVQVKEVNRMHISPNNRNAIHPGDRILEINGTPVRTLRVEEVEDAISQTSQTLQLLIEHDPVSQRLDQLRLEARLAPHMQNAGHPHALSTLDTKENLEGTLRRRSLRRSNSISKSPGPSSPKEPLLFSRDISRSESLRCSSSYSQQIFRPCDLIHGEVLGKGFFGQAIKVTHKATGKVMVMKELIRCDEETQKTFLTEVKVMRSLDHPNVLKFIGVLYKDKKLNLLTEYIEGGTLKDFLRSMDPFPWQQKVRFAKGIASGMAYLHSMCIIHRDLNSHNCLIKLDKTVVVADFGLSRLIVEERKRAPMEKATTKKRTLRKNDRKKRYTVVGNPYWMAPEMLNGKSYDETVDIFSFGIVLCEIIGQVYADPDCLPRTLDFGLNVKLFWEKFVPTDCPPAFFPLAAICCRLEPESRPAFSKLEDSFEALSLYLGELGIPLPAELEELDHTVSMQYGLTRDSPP

SMILES: CN(C)C(=O)c1cc2cnc(Nc3ccc(NC(=O)CCCCCCCN=C=S)cc3)nc2n1C1CCCC1
- inhibition [1]: 98%
- inhibition [2]: 98%
- inhibition at 10 µM (MCF7): 98%
- Activity (A549 [3]): Dose-dependent effect
- viability at 0.25 µM (A549 [4]): 77.9%
- Activity (A549 [5]): 6.11%
- CLH [6]: 0.07 mL/min/mg
- CLH [7]: 0.057 mL/min/mg
- inhibition [8]: 82%
- inhibition [9]: 99%
- inhibition [10]: 72%
- inhibition [11]: 90%
- inhibition [12]: -1%
- inhibition [13]: 20%
- inhibition [14]: -9%
- inhibition [15]: -3%
- inhibition [16]: -1%
- inhibition [17]: 20%
- inhibition [18]: 35%
- inhibition [19]: 72%
- inhibition [20]: 0%
- inhibition [21]: -2%
- inhibition [22]: 5%
- inhibition [23]: 81%
- inhibition [24]: 13%
